From PubChem BioAssay
ASAP1 GAP inh: ASAP1 ArfGAP inhibition | Q9ULH1 | ASAP1-stimulated ARF1 GTP hydrolysis, GDP FP detection | inhibition, % at 16.5 µM | hit rate 0.19% among 360,000 | AID 624377; in the data active means inhibition above about 25%;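 further: 0% = vehicle with enzyme and substrate and 100% = no enzyme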
Target sequence (Q9ULH1 325-724 limits assumed): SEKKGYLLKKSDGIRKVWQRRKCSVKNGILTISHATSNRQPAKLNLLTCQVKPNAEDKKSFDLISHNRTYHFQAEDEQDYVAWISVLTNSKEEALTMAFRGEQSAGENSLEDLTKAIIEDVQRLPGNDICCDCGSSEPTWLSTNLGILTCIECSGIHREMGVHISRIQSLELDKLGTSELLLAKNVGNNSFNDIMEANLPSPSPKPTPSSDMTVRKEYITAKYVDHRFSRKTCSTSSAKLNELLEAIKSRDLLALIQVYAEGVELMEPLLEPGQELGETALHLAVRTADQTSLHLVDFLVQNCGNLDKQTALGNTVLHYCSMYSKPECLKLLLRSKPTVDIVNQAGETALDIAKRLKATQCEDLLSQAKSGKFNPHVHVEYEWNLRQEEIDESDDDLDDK
UHRF1 binding: blocks human UHRF1 binding to methylated DNA | UHRF1 binding to methylated oligo, TR-FRET | hit rate 0.75% among 370,000 | inhibition, % at 4.4 µM; in the data active means inhibition above about 21%;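 further: UHRF1 SRA domain binding a hemimethylated CpG hairpin DNA probe; 0% = median of test compound wells and 100% = reference inhibitor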
ARFGAP1 inhibitor: inhibits rat ARF GTPase activating protein 1; Q62848; Arfgap1-stimulated ARF1 GTP hydrolysis, GDP FP detection; inhibition, % at 16.5 µM; hit rate 0.26% among 360,000; AID 651572;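 active means inhibition above a per-plate limit, mean inhibition of low control wells plus 3 SD, cut at about 25% in these data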;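 further: 0% = DMSO wells with enzyme and 100% = wells lacking Arfgap1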
Target sequence (Q62848 1-136 limits assumed): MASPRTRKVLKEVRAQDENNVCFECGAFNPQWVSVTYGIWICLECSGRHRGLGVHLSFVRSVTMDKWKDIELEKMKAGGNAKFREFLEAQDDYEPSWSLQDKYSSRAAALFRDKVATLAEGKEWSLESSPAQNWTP
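Material: truncated rat Arfgap1 GAP domain; Incubation: compound-enzyme preincubation 20 min, reaction 120 min, detection 60 min, 25 °C; Read-out: percent inhibition of Arfgap1-stimulated GTP hydrolysis; Technique: FP, GDP Alexa 633 tracer displaced from anti-GDP antibody, 620/688 nm; Controls: No-Arfgap1 wells (100%) versus DMSO full-reaction wells (0%); Replication: single well per compound.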
MBD2 inh: inhibitors of human MBD2 binding to methylated oligonucleotide. hit rate 0.31% among 370,000. Q9UBB5. inhibition, % at 4.4 µM. TR-FRET. AID 686964; in the data active means inhibition above about 13%
LEDGF integ inh: blocks HIV-1 LEDGF/p75-dependent DNA integration; TR-FRET IN-LEDGF/p75 DNA integration, Eu/Cy5; inhibition, % at 3.7 µM; hit rate 0.64% among 370,000;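 active means inhibition above the screen-wide mean plus 3 SD, cut at about 13% in these data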;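 further: signal is the Cy5 over europium emission ratio at 671 and 618 nm; 0% = plate median of compound wells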
TDP2 inh: TDP2 (human) inhibition, absorbance primary screen | O95551 | recombinant TDP2, T5PNP hydrolysis, p-nitrophenol absorbance 415 nm | inhibition, % at 12.8 µM | hit rate 0.34% among 370,000;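 active means inhibition above the mean of all tested compounds plus 3 SD, set per campaign, cut at about 25% in these data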;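 further: 0% = DMSO with enzyme and 100% = buffer with substrate but no TDP2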
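Assay system: Recombinant human TDP2 | Quantity: 120 nM TDP2 per well | Incubation: 2 h at 37 °C | Signal: Epi absorbance | Evaluation: Percent inhibition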
IN multimer act: activates HIV-1 integrase multimerization in LEDGF counter-screen; shares compounds with LEDGF integ inh; TR-FRET HIV-1 integrase multimerization, biochemical; activation, % at 7.7 µM; hit rate 17% among 2,000; AID 1053131; in the data active means activation above about 8.9%
TR-FRET interf: counter-screen for LEDGF/p75 integration inhibitors: TR-FRET optical interference; shares compounds with LEDGF integ inh; TR-FRET optical interference counterscreen, HIV-1 IN multimerization; inhibition, % at 7.7 µM; 2,000 tested, under 10 active; AID 1053135;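 active means inhibition above the mean over all tested compounds plus 3 SD, which no compound reached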;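 further: 0% = integrase with antibodies and DMSO and 100% = antibodies without integrase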
LEDGF integ conf: confirmation of HIV-1 LEDGF/p75-dependent integration inhibitors. inhibition, % at 3.7 µM. hit rate 36% among 2,000. shares compounds with LEDGF integ inh. TR-FRET LEDGF/p75-dependent HIV-1 integration, biochemical; in the data active means inhibition above about 14%
An asterisk follows results filed as active; nt = no result shown. Hits are enriched below; roughly 2% of the tested compounds scored in any of these assays.

SMILES	ASAP1 GAP inh	UHRF1 binding	ARFGAP1 inhibitor	MBD2 inh	LEDGF integ inh	TDP2 inh	IN multimer act	TR-FRET interf	LEDGF integ conf
CC(=O)Nc1ccc2c(COC(=O)CC3Sc4ccccc4NC3=O)cc(=O)oc2c1 (centres undefined)	13	15	3	6	14*	9	21*	-107	14*
O=C(NCCc1c[nH]c2ccccc12)OCc1cn(Cc2ccccc2C(F)(F)F)nn1	nt	0	nt	1	-2	-2	nt	nt	nt
Cc1ccc(NC(=O)C2CCCN2C(=O)NC2CCCCC2)cc1F (centres undefined)	11	1	-4	6	1	11	nt	nt	nt
O=C(NCc1ccc(C(F)(F)F)cc1)O[C@H]1CC[C@@]23CCCN2C(=O)CCC[C@H]3C1	nt	2	nt	4	0	-1	nt	nt	nt
CCn1c(COc2ccccc2)nnc1SCC(=O)Nc1ccc(S(=O)(=O)Nc2cc(C)nc(C)n2)cc1	nt	0	nt	-6	2	1	nt	nt	nt
COc1ccc(/C=N/NC(=O)c2nc(-c3ccccc3)cc(-c3ccccc3)n2)cc1	10	-3	8	1	-1	7	nt	nt	nt
O=C1C(=NO)CCc2ccccc21	0	-1	-1	-7	29*	20	3	-11	26*
NCCCCCNC(=O)/C=N\O	-16	1	3	6	34*	2	-1	4	-8
Nc1nc(SCC(=O)N2N=C3/C(=C/c4ccco4)CCCC3C2c2ccco2)n[nH]1 (centres undefined)	-5	-3	-14	1	18*	9	1	-4	6
Cc1ccc(C)c(N2CCN(C(=O)CN3C(=O)c4ccccc4C3=O)CC2)c1	2	-3	-6	0	-2	2	nt	nt	nt
CC(=O)Nc1cc(-c2ccc(N3CCN(C)CC3)cc2)cn2c(-c3ccccc3)cnc12	6	-4	6	-1	1	-4	nt	nt	nt
COc1cccc2c(=O)n(CC(=O)N3CCN(c4ccccc4)CC3)ccc12	7	0	0	-4	9	6	nt	nt	nt
CN=c1scc(-c2cccs2)n1/N=C/c1ccc(O)c(O)c1O	-2	8	4	4	28*	-1	5	-25	42*
CSc1ccc(/C=C2\C(=N)N3N=C(CC(=O)N4CCOCC4)SC3=NC2=O)cc1	-5	0	0	-4	3	9	nt	nt	nt
CC1CCN(C(=O)COC(=O)c2ccc(Br)o2)CC1	16	9	2	2	22*	8	1	-4	-4
C#CCN1CC(N(C)CCOC(=O)c2ccc(C(C)(C)C)cc2)CS1(=O)=O (centres undefined)	nt	-2	nt	7	-6	5	nt	nt	nt
Cc1cc(C(=O)c2ccccc2)cc(C)c1O	-5	0	11	-3	-3	1	nt	nt	nt
CCCCCCCCNS(=O)(=O)CC1NCc2cc(OC)ccc21 (centres undefined)	nt	-5	nt	2	0	-3	nt	nt	nt
CCOc1ccc(NC(=O)CN(C)c2ccc(S(=O)(=O)N3CCOCC3)cn2)cc1OCC	5	41*	3	-3	15*	4	1	-4	-2
C=CCN1C(=O)[C@@H](CC(=O)N2CCN(C(=O)c3ccco3)CC2)[C@]2(C(=O)OCC)CCCCC/C=C/12	nt	-1	nt	1	-2	9	nt	nt	nt
CCOC(=O)C(C(C)=O)c1c(Br)c(O)c(O)c2c(C(=O)c3ccc(C)cc3)coc12 (centres undefined)	5	-1	-8	-5	26*	-3	-2	12	14*
CC(=O)c1ccc(S(=O)(=O)N2CCn3cccc3C2C)cc1 (centres undefined)	-2	0	3	5	0	11	nt	nt	nt
CCCCC(=O)Nc1cccc(NC(=O)CC)c1	3	2	1	7	25*	9	6	-32	1
COc1ccccc1Cc1c(-c2ccco2)nc2cc(C)c(Br)c(C)n12	-12	25*	-1	10	14*	-4	6	-22	21*
COc1ccc(S(=O)(=O)Nc2ccc(F)c(F)c2)cc1Cl	2	-2	0	0	35*	-3	2	-6	-6
SMILES	ASAP1 GAP inh	UHRF1 binding	ARFGAP1 inhibitor	MBD2 inh	LEDGF integ inh	TDP2 inh	IN multimer act	TR-FRET interf	LEDGF integ conf
Nc1nc(COC(=O)C2CC(=O)N(Cc3ccccc3Cl)C2)nc(Nc2ccccc2)n1 (centres undefined)	-6	0	2	-2	18*	-8	0	-1	-5
CCCCc1cc(=O)oc2cc(C)c(CN3CCCC3)c(O)c12	-6	6	-8	3	17*	-12	0	2	16*
CCCC(=O)N1CCC[C@]2(CC[C@H](CCC(C)=O)O2)C1	nt	4	nt	3	1	-2	nt	nt	nt
c1ccc(-n2c(-c3ccncc3)nnc2-c2ccco2)cc1	10	2	0	-6	67*	9	-2	11	-4
Cc1ccc(S(=O)(=O)/N=C2/NC(=O)/C(=C/c3ccc(Br)o3)S2)cc1	-1	81*	-4	25*	38*	1	1	-5	11
COC(=O)c1c(NC(=O)CN2CCC3(O)CCCCC3C2c2cc(OC)ccc2OC)sc(C)c1C (centres undefined)	9	-3	18	-3	15*	-3	1	-3	-9
CNCc1ccccc1Sc1ccc(O)c(O)c1	6	17	14	12	14*	-1	3	-13	10
COc1ccc(N2CC(C)(C)[C@H](CC(=O)Nc3ccc(Br)cc3)C2=O)cc1	10	-1	-2	5	3	9	nt	nt	nt
O=C(O)c1ccccc1C(=O)c1ccc(Cl)cc1	-1	1	-1	-2	1	8	nt	nt	nt
CC(=O)NNC(=O)c1sc(=S)n(C)c1C	4	3	8	1	22*	-10	1	-5	1
Cc1nc2sc(C(c3ccco3)N3CCc4ccccc4C3)c(O)n2n1 (centres undefined)	7	8	-2	-3	21*	-4	0	1	11
COCCNC(=S)N(C)[C@H]1C[C@H]2c3[nH]c4c(-c5ccc6c(c5)OCO6)cccc4c3CCN2C[C@H]1[C@H](C)O	nt	-3	nt	-7	1	1	nt	nt	nt
O=C(CSc1nnc(COc2ccccc2)n1Cc1ccco1)NCc1ccco1	-4	11	3	1	28*	-11	5	-23	19*
CC(C)CN1C(=O)[C@]2(CC(=O)N(C)C2c2ccccc2)c2cc(-n3cc(CN(C)C)nn3)ccc21 (some centres undefined)	nt	0	nt	-4	3	-1	nt	nt	nt
Cc1cc(=O)oc2cc3c(cc12)OCCO3	-1	-1	11	1	29*	2	-4	13	0
